Rows were chosen to be rich in hits. Some 2.3% of all compounds tested hit in one or more screens of this group.
Rpn11 inh – Rpn11 (PSMD14) deubiquitinase inhibitors, primary screen, biochemical, fluorescence polarization, uHTS; 26S proteasome non-ATPase regulatory subunit 14 (Homo sapiens), O00487; human 26S proteasome, Ub4-pepOG fluorescence polarization; 20S core pre-blocked with epoxomicin; inhibition, % at 20 µM; 0.59% of 360,000 active; AID 588493, 2011;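 active = inhibition at 20 µM, scaled to each plate's controls, above about 33%, limit read from the data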
STEP block – STEP phosphatase inhibitors, primary screen, biochemical, fluorescence intensity, uHTS. AID 588621, 2011. Tyrosine-protein phosphatase non-receptor type 5 (Homo sapiens), P54829. recombinant STEP, OMFP fluorogenic substrate. 0.25% of 360,000 active. inhibition, % at 20 µM;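 active = inhibition at 20 µM, scaled per plate between control wells, above about 37%, limit read from the data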;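 also: 0% = DMSO with enzyme and substrate and 100% = substrate only without enzyme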
Target sequence (P54829 whole entry, looked up): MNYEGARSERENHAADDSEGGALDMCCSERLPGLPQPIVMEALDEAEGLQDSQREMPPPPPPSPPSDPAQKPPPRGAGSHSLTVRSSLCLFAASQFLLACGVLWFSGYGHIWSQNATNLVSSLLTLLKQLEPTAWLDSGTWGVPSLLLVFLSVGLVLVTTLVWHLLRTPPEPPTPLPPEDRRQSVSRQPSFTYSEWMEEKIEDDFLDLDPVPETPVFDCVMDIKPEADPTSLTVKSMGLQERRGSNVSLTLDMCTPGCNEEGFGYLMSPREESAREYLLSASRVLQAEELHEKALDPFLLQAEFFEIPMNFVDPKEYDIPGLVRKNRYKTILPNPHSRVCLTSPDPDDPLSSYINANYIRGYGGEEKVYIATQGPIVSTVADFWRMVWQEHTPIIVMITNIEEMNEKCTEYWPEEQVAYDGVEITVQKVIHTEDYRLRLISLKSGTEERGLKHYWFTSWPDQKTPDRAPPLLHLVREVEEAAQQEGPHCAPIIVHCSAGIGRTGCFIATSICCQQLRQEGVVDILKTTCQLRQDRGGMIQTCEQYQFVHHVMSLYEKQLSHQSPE
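Measure: Control-normalized % inhibition with plate pattern correction | Test system: STEP phosphatase, cell-free reaction | Medium: pH 6.0 Bis-Tris with DTT and Tween 20 | Technique: Fluorescence, 480/540 nm | Times: Reaction 20 min, ambient temperature | Doses: Single compound dose of 20 µM, 1% DMSO final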
DNMT1 inh – human DNMT1 methyltransferase inhibitors, primary screen, biochemical, molecular beacon, fluorescence, HinP1I cleavage, uHTS. inhibition (reported as % activation of signal), % at 10 µM. DNA (cytosine-5)-methyltransferase 1 (Homo sapiens), P26358. AID 588458, 2011. 0.83% of 360,000 active; in the data active = inhibition above about 50%
LMPTP block – LMPTP phosphatase inhibitors, primary screen, biochemical, fluorescence intensity, uHTS | Low molecular weight phosphotyrosine protein phosphatase (Homo sapiens), P24666 | recombinant LMPTP-A, OMFP fluorogenic substrate | inhibition, % at 20 µM | 0.22% of 360,000 active | AID 651560, 2012;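 active = compounds that cut the enzyme signal by at least half of the control window in the single-dose screen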;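 also: plate controls were DMSO wells with enzyme plus substrate for no effect and substrate without enzyme for full effect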
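Assay system: LMPTP-A phosphatase enzyme | Input: 0.625 nM enzyme | Also added: Fluorogenic phosphatase substrate OMFP at 400 µM final | Compound dosing: One test concentration per compound, 20 µM, with 3% DMSO overall | Schedule: 50 min enzyme reaction at room temperature, protected from light | Signal: Fluorescence intensity | Benchmarks: no-enzyme and uninhibited controls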
Scp1 inh – Scp-1 phosphatase inhibitors, primary screen, biochemical, colorimetric, uHTS; Recombinant Scp1, phosphopeptide, malachite green phosphate absorbance; inhibition, % at 20 µM; 0.88% of 340,000 active;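 active = inhibition above about 50% at 20 µM, limit read from the data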;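 also: plate controls were DMSO wells with enzyme for no effect and wells lacking enzyme for full effect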
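Test system: SCP-1 phosphatase catalytic domain, residues 76-261; measured by: colorimetric phosphate reagent with accelerator and stabiliser, absorbance at 630 nm; timing: enzyme reaction 45 min at room temperature, colour 5 min, stabilisation 30 min; also added: Phosphorylated 17-residue peptide substrate; compound dosing: one concentration, 20 µM, with 1.0% DMSO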
SUMO1 PPI mod – modulators of SUMO1 protein-protein interactions, primary screen, biochemical, uHTS. Small ubiquitin-related modifier 1 (Homo sapiens), P63165. SUMO1 binding to a labelled peptide, TR-FRET, 1 h. 0.33% of 360,000 active. inhibition, % at 20 µM; in the data active = inhibition above about 37%
Scp1 confirm – Scp-1 phosphatase inhibitors, retest, confirmation, biochemical, colorimetric, single concentration; shares compounds with Scp1 inh; recombinant SCP-1 catalytic domain, phosphate release, malachite green absorbance; inhibition, % at 20 µM; 61% of 2,500 active;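 also: plate controls were DMSO with enzyme for no effect and buffer wells lacking enzyme for full effect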
Scp-1 MG ctr – colorimetric readout interference by compounds, confirmation, artefact control for Scp-1 inhibitor project, biochemical, single concentration; shares compounds with Scp1 inh; Colorimetric interference counterscreen, malachite green absorbance 630 nm; apparent inhibition (interference), % at 20 µM; 2,500 tested, under 10 active;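 also: compounds added after enzyme reaction finished so only phosphate colour detection is probed; plate controls were DMSO wells with completed Scp-1 reaction for no effect and substrate wells lacking enzyme for full effect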
Scp-1 Tm shift – Scp-1 binding by thermal shift, confirmation, orthogonal assay for Scp-1 inhibitor project, biophysical, differential scanning fluorimetry | thermal shift relative to vanadate control, % at 40 µM | 25% of 1,500 active | AID 540329, 2011 | shares compounds with Scp1 inh | Recombinant SCP1, Sypro Orange thermal shift Tm;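 active = substances whose mean melting-temperature shift, as a percentage of the reference inhibitor's shift, reaches about 5.3%, limit read from the data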;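 also: 0% = Tm of DMSO wells and 100% = Tm with sodium orthovanadate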
* marks the source's active call; other numbers are inactive results; · = not tested or not shown.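 The calls were made as follows, unless noted: active = inhibition of at least 30% at 20 µM; inactive = the rest.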

SMILES	Rpn11 inh	STEP block	DNMT1 inh	LMPTP block	Scp1 inh	SUMO1 PPI mod	Scp1 confirm	Scp-1 MG ctr	Scp-1 Tm shift
O=C(N/N=C/C=C/c1ccco1)C(O)c1ccccc1 (configuration not stated)	-7	-1	39	-1	62*	-2	53*	-11	2
Cc1cc2oc(C(=O)Nc3ccc(S(=O)(=O)Nc4nccs4)cc3)cc(=O)c2cc1Cl	-1	2	37	36	52*	9	30	-11	·
C[C@H](CO)N1C[C@H](C)[C@@H](CN(C)S(=O)(=O)c2ccc(F)cc2)Oc2ccc(NC(=O)Nc3ccc4c(c3)OCO4)cc2C1=O	0	1	-12	0	53*	11	7	-11	·
COc1ccc(S(=O)(=O)NCCC(C)C)cc1OC	1	-5	-2	0	-3	1	·	·	·
CC(=O)N1c2ccccc2N=C(c2ccc3c(c2)OCO3)C1C(=O)NCc1ccccc1 (configuration not stated)	·	·	·	1	·	-22	·	·	·
Cc1nn(Cc2ccccc2)c(C)c1CNC(=O)[C@H](C)N=C1NS(=O)(=O)c2ccccc21	2	-2	-3	-1	6	-2	·	·	·
Cc1cn([C@H]2C[C@H](O)[C@@H](CCC(=O)NCCc3cccs3)O2)c(=O)[nH]c1=O	-6	-3	9	-2	·	1	·	·	·
Cc1c(C)c2ccc(OCC(=O)N[C@@H](Cc3ccccc3)C(=O)O)cc2oc1=O	-5	-2	-2	0	-1	8	·	·	·
Cn1c(-c2ccccc2)cccc1=O	3	-2	-1	-2	-3	3	·	·	·
COc1ccccc1NC(=O)CSc1sc2c(O)cc(=O)[nH]c2c1C#N	30	8	10	22	77*	13	33*	-14	13*
CC1CCCCN1S(=O)(=O)c1cccc(S(=O)(=O)N2CCOCC2)c1 (configuration not stated)	-5	-3	1	1	-11	-5	·	·	·
CN(C)CCNc1ccc(-c2nn(C)c(=O)c3ccccc23)cc1[N+](=O)[O-]	1	1	7	2	2	-29	·	·	·
O=C(O)c1cccc2c1C(=O)N(c1ccc3c(c1)Cc1ccccc1-3)C2=O	3	4	2	-1	64*	-21	60*	-17	-14
Cc1ccc(OCCCCNC2CCCC(C)C2C)c(C)c1 (configuration not stated)	1	0	4	-2	-4	-4	·	·	·
CC12CCC3c4ccc(O)cc4CCC3C1CCC2=O (configuration not stated)	-6	0	0	1	-4	18	·	·	·
COC(=O)c1c(NC(=O)Cc2cccs2)sc2c1CCCC2	-1	7	45	4	51*	7	73*	-12	0
Cc1ccccc1OCC(=O)Nc1nnc(COc2ccccc2)s1	-13	0	1	0	-7	5	·	·	·

Source: PubChem
